# Compound activity from PubChem BioAssay.
# The list is not random: actives were taken first. Their share in the collection is about 2%.
# C8 TRAIL sens: viability loss with TRAIL in NB7+C8 cells, primary screen, TRAIL sensitizer project, cell-based, ATPlite luminescence. 360,000 compounds, 1% hits. AID 624354, 2012. inhibition (viability loss, TRAIL sensitization), % at 10 µM;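 active means compounds causing at least 50% loss of cell viability in the single-dose screen, relative to plate controls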
# FLuc inh counter: firefly luciferase enzyme inhibitors, primary screen, artefact control for luciferase-based inhibitor screens, biochemical, luminescence, ATPLite; Luciferin 4-monooxygenase (Photinus pyralis), P08659; 10 min; inhibition, % at 10 µM; 200,000 compounds, 1.5% hits;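 active means inhibition above about 50% when tested at 10 µM, limit read from the data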
# Target sequence (P08659 whole entry, looked up): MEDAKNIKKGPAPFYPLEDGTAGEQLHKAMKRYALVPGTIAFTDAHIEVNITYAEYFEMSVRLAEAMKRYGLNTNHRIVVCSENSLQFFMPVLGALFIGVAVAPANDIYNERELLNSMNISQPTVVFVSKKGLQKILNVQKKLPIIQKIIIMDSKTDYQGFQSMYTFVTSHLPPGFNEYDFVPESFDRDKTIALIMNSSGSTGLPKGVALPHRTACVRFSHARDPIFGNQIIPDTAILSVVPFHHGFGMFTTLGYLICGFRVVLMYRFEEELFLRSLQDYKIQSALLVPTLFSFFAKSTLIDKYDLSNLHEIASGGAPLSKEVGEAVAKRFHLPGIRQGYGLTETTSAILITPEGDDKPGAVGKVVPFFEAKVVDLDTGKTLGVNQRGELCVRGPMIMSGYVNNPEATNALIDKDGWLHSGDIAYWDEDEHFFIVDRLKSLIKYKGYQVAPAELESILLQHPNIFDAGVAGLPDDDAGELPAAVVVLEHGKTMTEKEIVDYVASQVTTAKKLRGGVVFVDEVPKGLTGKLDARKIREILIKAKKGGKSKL
# FLuc act counter: FLuc activators, initial screening, artefact control for FLuc-dependent activation tests, biochemical, ATPlite luminescence. Luciferin 4-monooxygenase (Photinus pyralis), P08659. ATPlite luciferase biochemical, 10 min; 0 = ATP-free wells, 1 = DMSO control. activation factor at 10 µM. 200,000 tested, under 10 active;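 active means luciferase activation factor, scaled between plate controls, of at least 2 with compound at 10 µM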
#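 Assay system: Luciferase/luciferin reagent mix; Medium: PBS as buffer for the ATP substrate; Dosing: test compounds dosed from 2 mM stocks in 100% DMSO; Times: 10 min, room temperature; Signal: luminescence from luciferase reaction; Read-out: luciferase activation; Controls: No-ATP low control, compound-free enzyme-plus-ATP high control.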
# HSP90 inh: HSP90 inhibitors, primary screen, cell lysate, luminescence | inhibition, % at 5.6 µM | 290,000 compounds, 0.91% hits | Heat shock protein HSP 90 (rabbit reticulocyte lysate; luciferase refolding) | Rabbit reticulocyte lysate, luciferase refolding luminescence, 3 h;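 active means inhibition above the screen-wide mean plus 3 SD, computed separately per campaign, cut at about 16% in these data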;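 further: 0% = DMSO wells and 100% = 60 µM geldanamycin wells; inhibitors lower the luminescence because luciferase stays unfolded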
# PPC-1+TRAIL kill: compounds killing PPC-1 cancer cells with TRAIL present, primary screen, TRAIL potentiator project, ATPLite luminescence, uHTS; 220,000 compounds, 0.41% hits; AID 1443, 2008; cell killing (% activity), % at 4 µM or 5 µM; PPC-1 cells + TRAIL, ATPLite viability luminescence;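 active means cell killing above 50% in the first pass at 4 µM, then a duplicate retest at 5 µM averaging 50% or more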;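 further: plate controls were cells with TRAIL plus DMSO for no effect and medium-only wells lacking cells for full effect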
# HSP90 confirm: HSP90 inhibitors, confirmation, cell lysate, luminescence. shares compounds with HSP90 inh. rabbit reticulocyte lysate, luciferase refolding luminescence, 3 h. inhibition, % at 5.9 µM. 2,300 compounds, 64% hits. AID 1846, 2009; in the data active means inhibition above about 18%;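 further: 0% = vehicle wells and 100% = reference inhibitor wells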
# FLuc counter: firefly luciferase inhibitors, HSP90 counter-screen, confirmation, artefact control for HSP90 inhibitor project, biochemical, luminescence, triplicate | shares compounds with HSP90 inh | AID 1847, 2009 | 2,300 compounds, 48% hits | inhibition, % at 5.9 µM | purified native firefly luciferase;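 active means inhibition above the mean inhibition of all tested sample wells plus 3 SD, cut at about 10% in these data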;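 further: 0% = DMSO with luciferase and 100% = wells lacking luciferase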
# Numbers without * were called inactive; . = no result given.
SMILES,C8 TRAIL sens,FLuc inh counter,FLuc act counter,HSP90 inh,PPC-1+TRAIL kill,HSP90 confirm,FLuc counter
COc1ccc(CCCNC(=O)C2Cc3c(-c4ccc5c(c4)OCO5)ccnc3O2)cc1 (centres undefined),19.5,.,.,.,.,.,.
COc1ccc(/C=N/Nc2cc(OC)ncn2)cc1,60.8*,82.7*,0.2,17.6*,44.7,30.7*,25.7*
CC1CCN(S(=O)(=O)c2ccc3c(c2)N(CC(=O)NCCN2C(C)CCCC2C)C(=O)CS3)CC1 (centres undefined),18.0,.,.,21.5*,.,-6.5,-11.7
CS(=O)(=O)c1ccc(C(=O)OCC(=O)N2CCOCC2)cc1[N+](=O)[O-],-5.0,.,.,.,.,.,.
COc1ccc(-c2noc(CCC(=O)NC3CCCCC3)n2)cc1OC,0.8,1.0,1,-4.5,12.7,.,.
Cc1ccn(CC(=O)N2CCCC(N3CCN(Cc4ccc5c(c4)OCO5)CC3)C2)n1 (centres undefined),-12.9,.,.,-1.2,.,.,.
Cc1ccc(-n2c(N)c(C(=O)Nc3ccccc3F)sc2=S)cc1C,-7.3,-5.5,1.1,-0.9,-10.6,.,.
C=CCN(C(=O)c1csnn1)C(C(=O)NCc1ccc(F)cc1)c1sccc1C (centres undefined),-11.3,.,.,-3.3,.,.,.
COc1cccc(NC(=O)c2cc3ccccc3oc2=O)c1,25.8,.,.,28.2*,.,64.5*,71.7*
Clc1ccc(-n2cnnn2)cc1,-11.8,-4.3,1,1.8,8.6,.,.
c1ccc2nc(-c3nc4ccccc4o3)ccc2c1,75.7*,88.5*,0.1,32.3*,23.2,81.1*,76.2*
COc1cc(/C=N/NC(=Nc2ccc(C)cc2)c2nc3ccccc3s2)ccc1O,51.9*,29.3,0.7,57.3*,-2.3,56.8*,49.2*
Cc1nn(-c2ccccc2Cl)c(Cl)c1/C=N/Nc1cccc(C(=O)O)c1,77.7*,90.5*,0.1,32.8*,40.5,60.7*,77.2*
O=C(O)c1cccc(NC(=S)NC(NC(=O)c2cccc([N+](=O)[O-])c2)C(Cl)(Cl)Cl)c1 (centres undefined),5.5,.,.,29.3*,5.0,74.6*,2.9
CC(C)(C)c1cc(N2CCOCC2)n2ncc(-c3ccccc3)c2n1,1.4,.,.,-2.7,.,.,.
O=C(NC1CCCCCCC1)c1cc(F)c(F)cc1Cl,5.3,2.9,1,-3.1,20.7,.,.
COCCn1c(C)cc(/C=C2/NC(=O)N(c3cccc(Cl)c3)C2=O)c1C,-4.4,1.8,1,10.1,4.0,.,.
Cc1cc(C(=O)NNC(=O)[C@H](C)NC(=O)c2ccc(Br)cc2)c(C)o1,-5.9,.,.,.,.,.,.
O=c1c2c(nc3cc(-c4ccc(F)cc4)[nH]n13)CCCC2,53.3*,67.6*,0.3,18.4*,43.4,43.5*,28.8*
COC(=O)[C@]12CCCCC=C1N(Cc1ccco1)C(=O)[C@H](CC(=O)NCCCN1CCCC1=O)C2,20.4,.,.,.,.,.,.
N/C(=N\N=C\c1ccc2c(c1)OCO2)c1nonc1N,40.3,78.5*,0.2,20.6*,18.8,53.7*,37.1*
Cc1nc(N)sc1-c1csc(N(C)c2ccc(O)cc2)n1,-5.8,20.0,0.8,27.3*,8.9,-10.5,-21.4
Cc1ccc(C(=O)N2CCc3ccccc32)cc1,1.0,11.6,0.9,-0.1,12.3,.,.
O=C(CN1C(=O)COc2ccccc21)Nc1ccccc1F,-27.1,.,.,-1.5,.,.,.
O=C(C(=O)N1CCN(c2ccccc2F)CC1)c1ccccc1,-8.8,.,.,.,.,.,.
Cc1ccc2c(c1)C(c1ccccc1)N(C(=O)c1c(F)cccc1Cl)CC(=O)N2 (centres undefined),6.2,.,.,17.3*,.,3.6,-4.0
COc1cc(OC)cc(C2C(C#N)=C(N)Oc3n[nH]c(-c4cccnc4)c32)c1 (centres undefined),-8.4,-3.9,1,17.6*,-7.9,-2.8,-1.6
